Measured values: the M2OR odorant receptor database

Experiments:
Settings in all cases: stereoisomer not certain
[1] = molecular target: T1, UniProt Q8VH21
T1 sequence (whole entry): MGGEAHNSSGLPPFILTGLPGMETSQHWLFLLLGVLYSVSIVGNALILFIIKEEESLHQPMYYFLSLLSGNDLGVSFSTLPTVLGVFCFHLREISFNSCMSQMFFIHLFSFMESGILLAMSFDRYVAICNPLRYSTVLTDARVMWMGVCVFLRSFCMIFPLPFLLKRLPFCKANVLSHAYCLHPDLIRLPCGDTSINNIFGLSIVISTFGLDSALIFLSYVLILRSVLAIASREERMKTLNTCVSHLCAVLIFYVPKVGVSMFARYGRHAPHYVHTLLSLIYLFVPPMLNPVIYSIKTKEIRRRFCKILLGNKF
Method in brief: (§1)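 Assay methods differ from source to source, frequently being transient luciferase assays in mammalian cell lines. For each receptor–molecule pair, the label responsive (active) applies when the original authors judged the measured signal statistically different from baseline, and non-responsive (inactive) applies otherwise.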

[2] = molecular target: T2, UniProt Q924H8
T2 sequence (whole entry): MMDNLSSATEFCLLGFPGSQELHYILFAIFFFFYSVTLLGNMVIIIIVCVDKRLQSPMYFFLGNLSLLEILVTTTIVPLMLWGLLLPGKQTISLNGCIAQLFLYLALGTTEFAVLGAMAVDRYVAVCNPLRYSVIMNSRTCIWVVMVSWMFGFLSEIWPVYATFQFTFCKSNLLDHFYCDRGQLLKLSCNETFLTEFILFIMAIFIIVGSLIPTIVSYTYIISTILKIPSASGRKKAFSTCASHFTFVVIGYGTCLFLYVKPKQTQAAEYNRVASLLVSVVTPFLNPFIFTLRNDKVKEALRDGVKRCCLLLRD
Method in brief: as §1

[3] = molecular target: T3, UniProt Q9EPN9
T3 sequence (whole entry): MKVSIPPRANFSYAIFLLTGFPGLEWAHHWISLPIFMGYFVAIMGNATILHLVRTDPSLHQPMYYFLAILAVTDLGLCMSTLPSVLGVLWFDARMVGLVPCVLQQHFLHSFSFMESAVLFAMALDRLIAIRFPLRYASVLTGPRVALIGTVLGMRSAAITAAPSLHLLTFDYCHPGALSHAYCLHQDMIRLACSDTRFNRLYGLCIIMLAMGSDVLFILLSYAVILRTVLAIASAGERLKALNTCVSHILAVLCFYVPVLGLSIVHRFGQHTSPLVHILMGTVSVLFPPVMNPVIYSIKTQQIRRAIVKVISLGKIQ
Method in brief: as §1

[4] = molecular target: UniProt Q9R0K2
Method in brief: as §1

[5] = molecular target: T4, UniProt Q9WU86
T4 sequence (whole entry): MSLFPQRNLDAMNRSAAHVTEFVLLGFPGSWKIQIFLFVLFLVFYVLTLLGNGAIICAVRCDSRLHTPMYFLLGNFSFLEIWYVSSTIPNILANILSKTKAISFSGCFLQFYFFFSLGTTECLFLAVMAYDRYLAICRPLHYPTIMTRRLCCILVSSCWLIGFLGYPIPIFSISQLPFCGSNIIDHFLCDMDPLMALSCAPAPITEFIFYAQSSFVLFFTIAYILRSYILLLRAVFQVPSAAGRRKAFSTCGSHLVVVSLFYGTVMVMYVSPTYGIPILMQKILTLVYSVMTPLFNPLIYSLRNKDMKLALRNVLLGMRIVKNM
Method in brief: as §1

[6] = molecular target: UniProt Q9WVD9
Method in brief: as §1

[7] = molecular target: T5, UniProt Q9WVN5
T5 sequence (whole entry): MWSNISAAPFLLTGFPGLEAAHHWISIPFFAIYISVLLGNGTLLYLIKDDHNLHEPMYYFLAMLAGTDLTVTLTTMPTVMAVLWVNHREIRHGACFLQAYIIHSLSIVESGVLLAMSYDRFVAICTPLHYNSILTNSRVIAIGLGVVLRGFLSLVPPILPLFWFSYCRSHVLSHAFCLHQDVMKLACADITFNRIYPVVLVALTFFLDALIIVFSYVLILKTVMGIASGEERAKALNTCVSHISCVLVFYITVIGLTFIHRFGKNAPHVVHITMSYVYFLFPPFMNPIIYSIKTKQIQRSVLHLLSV
Method in brief: as §1

[8] = molecular target: UniProt Q924X8
Method in brief: as §1

[9] = molecular target: UniProt Q99NH4
Method in brief: as §1

[10] = molecular target: UniProt Q9WU94
Method in brief: as §1

[11] = molecular target: UniProt Q9WVD7
Method in brief: as §1

[12] = molecular target: T6, UniProt Q920P1
T6 sequence (whole entry): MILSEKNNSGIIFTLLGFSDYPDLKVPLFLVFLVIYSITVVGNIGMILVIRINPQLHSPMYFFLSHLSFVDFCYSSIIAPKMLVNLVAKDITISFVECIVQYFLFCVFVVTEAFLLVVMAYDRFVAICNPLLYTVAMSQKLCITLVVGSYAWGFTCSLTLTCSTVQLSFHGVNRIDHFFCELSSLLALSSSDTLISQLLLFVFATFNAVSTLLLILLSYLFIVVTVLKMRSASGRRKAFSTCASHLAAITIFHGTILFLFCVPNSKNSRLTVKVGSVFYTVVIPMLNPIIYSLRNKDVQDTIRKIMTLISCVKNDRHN
Method in brief: as §1

[13] = molecular target: T7, UniProt Q920P2
T7 sequence (whole entry): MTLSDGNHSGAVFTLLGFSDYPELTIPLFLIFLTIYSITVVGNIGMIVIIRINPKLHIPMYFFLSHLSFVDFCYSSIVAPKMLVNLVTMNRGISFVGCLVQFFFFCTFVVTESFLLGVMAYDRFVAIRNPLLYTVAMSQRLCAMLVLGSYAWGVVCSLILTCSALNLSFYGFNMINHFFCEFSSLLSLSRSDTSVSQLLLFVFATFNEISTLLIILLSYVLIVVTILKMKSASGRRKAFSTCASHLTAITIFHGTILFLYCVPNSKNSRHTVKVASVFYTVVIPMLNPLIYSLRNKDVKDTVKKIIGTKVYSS
Method in brief: as §1

Sequence of UniProt Q9WVD9 (Q9WVD9 as listed by the source): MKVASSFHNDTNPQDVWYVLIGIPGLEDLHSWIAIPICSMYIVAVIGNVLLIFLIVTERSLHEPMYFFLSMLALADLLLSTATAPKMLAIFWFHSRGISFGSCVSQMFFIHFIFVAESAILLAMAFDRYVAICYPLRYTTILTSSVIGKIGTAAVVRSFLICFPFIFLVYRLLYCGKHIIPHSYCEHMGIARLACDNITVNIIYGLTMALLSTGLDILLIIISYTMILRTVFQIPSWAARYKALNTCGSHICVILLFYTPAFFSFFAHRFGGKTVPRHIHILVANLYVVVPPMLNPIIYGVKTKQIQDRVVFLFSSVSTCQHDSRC
Sequence of UniProt Q9R0K2 (Q9R0K2 as listed by the source): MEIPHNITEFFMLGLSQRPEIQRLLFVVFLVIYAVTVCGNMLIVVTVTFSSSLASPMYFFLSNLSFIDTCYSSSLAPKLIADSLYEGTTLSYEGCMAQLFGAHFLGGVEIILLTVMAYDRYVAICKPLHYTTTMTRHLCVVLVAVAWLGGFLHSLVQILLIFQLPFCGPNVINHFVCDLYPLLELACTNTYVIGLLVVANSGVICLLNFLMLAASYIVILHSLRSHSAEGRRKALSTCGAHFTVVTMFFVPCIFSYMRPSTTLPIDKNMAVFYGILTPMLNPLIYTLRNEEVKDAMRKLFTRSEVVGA
Sequence of UniProt Q99NH4 (Q99NH4 as listed by the source): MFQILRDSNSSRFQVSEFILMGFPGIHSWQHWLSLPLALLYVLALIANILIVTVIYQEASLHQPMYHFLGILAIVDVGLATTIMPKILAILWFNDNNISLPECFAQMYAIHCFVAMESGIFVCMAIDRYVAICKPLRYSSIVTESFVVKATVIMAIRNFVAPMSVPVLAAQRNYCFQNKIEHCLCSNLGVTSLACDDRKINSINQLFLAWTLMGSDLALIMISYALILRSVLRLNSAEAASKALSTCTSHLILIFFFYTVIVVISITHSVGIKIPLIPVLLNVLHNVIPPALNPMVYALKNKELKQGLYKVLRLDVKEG
Sequence of UniProt Q924X8 (Q924X8 as listed by the source): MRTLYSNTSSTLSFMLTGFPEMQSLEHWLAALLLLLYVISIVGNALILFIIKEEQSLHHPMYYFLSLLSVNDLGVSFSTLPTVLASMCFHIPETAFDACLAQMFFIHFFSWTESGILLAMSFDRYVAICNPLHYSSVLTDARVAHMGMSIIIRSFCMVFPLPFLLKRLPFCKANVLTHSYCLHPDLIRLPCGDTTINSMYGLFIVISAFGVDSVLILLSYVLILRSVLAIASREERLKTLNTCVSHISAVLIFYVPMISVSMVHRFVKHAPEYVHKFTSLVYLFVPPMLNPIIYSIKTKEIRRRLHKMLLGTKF
Sequence of UniProt Q9WU94 (Q9WU94 as listed by the source): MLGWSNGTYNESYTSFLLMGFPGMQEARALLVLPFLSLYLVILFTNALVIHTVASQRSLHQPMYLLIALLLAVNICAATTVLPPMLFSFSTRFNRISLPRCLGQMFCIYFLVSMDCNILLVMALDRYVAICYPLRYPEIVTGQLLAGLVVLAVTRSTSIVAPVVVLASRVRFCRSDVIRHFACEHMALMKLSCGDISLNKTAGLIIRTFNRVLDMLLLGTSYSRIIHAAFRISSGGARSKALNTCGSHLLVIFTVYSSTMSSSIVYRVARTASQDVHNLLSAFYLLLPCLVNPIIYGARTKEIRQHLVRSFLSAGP
Sequence of UniProt Q9WVD7 (Q9WVD7 as listed by the source): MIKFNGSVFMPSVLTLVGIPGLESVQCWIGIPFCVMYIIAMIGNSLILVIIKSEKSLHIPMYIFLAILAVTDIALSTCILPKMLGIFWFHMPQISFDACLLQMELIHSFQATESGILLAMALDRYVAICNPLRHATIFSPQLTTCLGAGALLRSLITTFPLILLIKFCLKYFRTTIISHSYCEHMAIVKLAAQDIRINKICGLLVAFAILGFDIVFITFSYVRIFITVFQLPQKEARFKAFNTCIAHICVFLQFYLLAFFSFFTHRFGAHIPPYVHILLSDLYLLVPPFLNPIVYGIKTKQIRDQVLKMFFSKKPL

Q: For `OCc1ccc2c(c1)OCO2`, which “odorant receptor agonist call” value [1] is on record?
A: Its value is “inactive”.

Q: What about the “odorant receptor agonist call” value [2] of the same molecule?
A: The value was “inactive”.

Q: With `O=c1cc(O)c2ccccc2o1` as the molecule, how does the “odorant receptor agonist call” value [1] read?
A: The value was “inactive”.

Q: And the “odorant receptor agonist call” value [2]?
A: The value was “inactive”.

Q: And the “odorant receptor agonist call” value [3]?
A: Its value is “inactive”.

Q: And the “odorant receptor agonist call” value [4]?
A: The value was “inactive”.

Q: And the “odorant receptor agonist call” value [5]?
A: Its value is “inactive”.

Q: And the “odorant receptor agonist call” value [6]?
A: The value was “inactive”.

Q: What about the “odorant receptor agonist call” value [7] of the same molecule?
A: Its value is “inactive”.

Q: `O=C(O)CCCCCCCBr` was tested. Which “odorant receptor agonist call” value [8] did it give?
A: The value was “active”.

Q: What about the “odorant receptor agonist call” value [9] of the same molecule?
A: The value was “active”.

Q: What about the “odorant receptor agonist call” value [10] of the same molecule?
A: The value was “inactive”.

Q: What about the “odorant receptor agonist call” value [11] of the same molecule?
A: Its value is “active”.

Q: For `Cc1ccc(OC(=O)Cc2ccccc2)cc1`, which “odorant receptor agonist call” value [1] is on record?
A: Its value is “inactive”.

Q: What about the “odorant receptor agonist call” value [2] of the same molecule?
A: The value was “inactive”.

Q: What does the source list for `Oc1ccccc1Br`?
A: odorant receptor agonist call [1]: inactive; odorant receptor agonist call [2]: inactive

Q: What does the source list for `O=Cc1ccccc1`?
A: odorant receptor agonist call [1]: active; odorant receptor agonist call [2]: inactive

Q: Which results are given for `C=CCOC(=O)Cc1ccccc1`?
A: odorant receptor agonist call [1]: inactive; odorant receptor agonist call [2]: inactive; odorant receptor agonist call [3]: active; odorant receptor agonist call [4]: active; odorant receptor agonist call [5]: inactive; odorant receptor agonist call [6]: inactive; odorant receptor agonist call [7]: active

Q: Which “odorant receptor agonist call” value [3] does the source give for `CCC1CCC(=O)O1` (stereo unspecified) here?
A: The value was “inactive”.

Q: And the “odorant receptor agonist call” value [4]?
A: Its value is “inactive”.

Q: And the “odorant receptor agonist call” value [5]?
A: The value was “inactive”.

Q: What about the “odorant receptor agonist call” value [6] of the same molecule?
A: The value was “inactive”.

Q: And the “odorant receptor agonist call” value [7]?
A: The value was “inactive”.

Q: Which “odorant receptor agonist call” value [1] does the source give for `C=C(C)C1CC=C(C=O)CC1` (stereo unspecified) here?
A: Its value is “inactive”.

Q: And the “odorant receptor agonist call” value [2]?
A: The value was “inactive”.

Q: What does the source list for `CCCCCCC(Br)C(=O)O` (stereo unspecified)?
A: odorant receptor agonist call [1]: inactive; odorant receptor agonist call [2]: inactive

Q: What does the source list for `c1ccncc1`?
A: odorant receptor agonist call [12]: inactive; odorant receptor agonist call [13]: inactive

Q: Which “odorant receptor agonist call” value [1] does the source give for `CC(C=O)Cc1ccc2c(c1)OCO2` (stereo unspecified) here?
A: The value was “inactive”.

Q: And the “odorant receptor agonist call” value [2]?
A: Its value is “inactive”.

Q: Which results are given for `C=CCc1ccccc1`?
A: odorant receptor agonist call [12]: inactive; odorant receptor agonist call [13]: inactive; odorant receptor agonist call [3]: inactive; odorant receptor agonist call [4]: inactive; odorant receptor agonist call [5]: active; odorant receptor agonist call [6]: inactive; odorant receptor agonist call [7]: inactive

Q: With `O=CC=Cc1ccccc1` as the molecule, how does the “odorant receptor agonist call” value [1] read?
A: The value was “inactive”.

Q: What about the “odorant receptor agonist call” value [2] of the same molecule?
A: Its value is “inactive”.

Q: What does the source list for `C=CCc1ccc2c(c1)OCO2`?
A: odorant receptor agonist call [12]: inactive; odorant receptor agonist call [13]: inactive

Q: With `COc1ccc(C=O)cc1` as the molecule, how does the “odorant receptor agonist call” value [1] read?
A: Its value is “inactive”.

Q: And the “odorant receptor agonist call” value [2]?
A: Its value is “inactive”.

Q: `O=Cc1ccc2c(c1)OCO2` was tested. Which “odorant receptor agonist call” value [1] did it give?
A: The value was “inactive”.

Q: What about the “odorant receptor agonist call” value [12] of the same molecule?
A: Its value is “inactive”.

Q: What about the “odorant receptor agonist call” value [13] of the same molecule?
A: The value was “inactive”.

Q: What about the “odorant receptor agonist call” value [2] of the same molecule?
A: The value was “inactive”.

Q: What does the source list for `CSSC`?
A: odorant receptor agonist call [1]: inactive; odorant receptor agonist call [2]: inactive

Q: Which results are given for `CCCCC(Br)C(=O)O` (stereo unspecified)?
A: odorant receptor agonist call [1]: inactive; odorant receptor agonist call [2]: inactive; odorant receptor agonist call [9]: active
